# Results from ChEMBL document CHEMBL1949503, “Design, synthesis, theoretical calculations and biological evaluation of new non-symmetrical choline kinase inhibitors” (Eur J Med Chem, 2012).
# Experiments:
# [1] = species on record: Homo sapiens; assay: Inhibition of human choline kinase assessed as incorporation of 14C from [methyl-14C]choline into phosphocholine at 10 uM after 20 mins by liquid scintillation counter
# Summary of the method: (§1)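 Enzyme source was HepG2 cytosol (cells sonicated in 275 mM Tris pH 8.5, 12000 g supernatant), about 50 µg protein. Final mix: 100 mM Tris pH 8.5, 10 mM MgCl2, 10 mM ATP, with inhibitor. Started with 1 mM [methyl-14C]choline, 37 °C for 20 min, stopped by boiling. Phosphocholine was separated on silica TLC and counted by scintillation. IC50 was derived from the concentration series.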
# [2] = species on record: Homo sapiens; assay: Inhibition of human choline kinase assessed as incorporation of 14C from [methyl-14C]choline into phosphocholine at 50 uM after 20 mins by liquid scintillation counter; summary of the method: as §1
# [3] = tested on: HepG2; assay: Cytotoxicity against human HepG2 cells at 10 uM after 24 hrs using crystal violet staining by microplate reader analysis; assay type: functional; settings: HepG2, 24 h
# Summary of the method: (§2)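 HepG2 cells in MEM with 10% FBS were seeded at 10 000 cells/well and grown 24 h. The medium was then replaced with fresh medium/10% FBS, and cells were exposed to inhibitors for 24 h, or to none. Cells were fixed with 1.1% glutaraldehyde, stained with 0.1% crystal violet and solubilised in 10% acetic acid. A590 was converted to cell number with a standard curve.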
# [4] = Inhibition of human choline kinase assessed as incorporation of 14C from [methyl-14C]choline into phosphocholine after 20 mins by liquid scintillation counter; summary of the method: as §1
# [5] = tested on: HepG2; assay: Cytotoxicity against human HepG2 cells at 50 uM after 24 hrs using crystal violet staining by microplate reader analysis; assay type: functional; settings: HepG2, 24 h; summary of the method: as §2
# [6] = tested on: HepG2; assay: Cytotoxicity against human HepG2 cells after 24 hrs using crystal violet staining by microplate reader analysis; assay type: functional, cell-based; settings: HepG2, 24 h; summary of the method: as §2
compound,measurement,setting,value
CN(C)c1cc[n+](Cc2ccc(-c3ccc(Cn4cnc(N)c5ncnc4-5)cc3)cc2)cc1,inhibition,[1],62.3%
same,inhibition,[2],71.4%
same,inhibition at 10 µM,[3],10%
same,IC50,[4],6.21 µM
same,inhibition at 50 µM,[5],7%
Nc1ncn(Cc2ccc(CCCCc3ccc(C[n+]4ccc(N5CCCC5)cc4)cc3)cc2)c2ncnc1-2,inhibition,[1],22.6%
same,inhibition,[2],59.9%
same,inhibition at 10 µM,[3],13.7%
same,inhibition at 50 µM,[5],46.5%
CN(C)c1cc[n+](Cc2ccc(Cn3cnc4c(N)ncnc43)cc2)cc1,inhibition,[1],46.7%
same,inhibition,[2],54.1%
same,inhibition at 10 µM,[3],0%
same,inhibition at 50 µM,[5],5.1%
CN(C)c1cc[n+](Cc2ccc(Cn3cnc(N)c4ncnc3-4)cc2)cc1,inhibition,[1],25%
same,inhibition,[2],50.2%
same,inhibition at 10 µM,[3],10.3%
same,inhibition at 50 µM,[5],2.5%
Nc1ncnc2c1ncn2Cc1ccc(C[n+]2ccc(N3CCCC3)cc2)cc1,inhibition,[1],0%
same,inhibition,[2],27%
same,inhibition at 10 µM,[3],0%
same,inhibition at 50 µM,[5],15.5%
CN(C)c1cc[n+](Cc2ccc(CCc3ccc(Cn4cnc5c(N)ncnc54)cc3)cc2)cc1,inhibition,[1],38.6%
same,inhibition,[2],81%
same,inhibition at 10 µM,[3],10.5%
same,inhibition at 50 µM,[5],10.5%
CN(C)c1cc[n+](Cc2ccc(CCCCc3ccc(Cn4cnc(N)c5ncnc4-5)cc3)cc2)cc1,IC50,[6],38.9 µM
same,inhibition,[1],61.3%
same,inhibition,[2],68.2%
same,inhibition at 10 µM,[3],14.3%
same,inhibition at 50 µM,[5],56.1%
Nc1ncnc2c1ncn2Cc1ccc(-c2ccc(C[n+]3ccc(N4CCCC4)cc3)cc2)cc1,inhibition,[1],50.2%
same,inhibition,[2],72.8%
same,inhibition at 10 µM,[3],10.4%
same,inhibition at 50 µM,[5],45%
Nc1ncnc2c1ncn2Cc1ccc(CCCCc2ccc(C[n+]3ccc(N4CCCC4)cc3)cc2)cc1,inhibition,[1],36.9%
same,inhibition,[2],41.9%
same,inhibition at 10 µM,[3],15.4%
same,inhibition at 50 µM,[5],90.1%
Nc1ncn(Cc2ccc(CCc3ccc(C[n+]4ccc(N5CCCC5)cc4)cc3)cc2)c2ncnc1-2,inhibition,[1],0.1%
same,inhibition,[2],24.8%
same,inhibition at 10 µM,[3],11.6%
same,inhibition at 50 µM,[5],30%
CN(C)c1cc[n+](Cc2ccc(CCCCc3ccc(Cn4cnc5c(N)ncnc54)cc3)cc2)cc1,IC50,[6],49.7 µM
same,inhibition,[1],66.7%
same,inhibition,[2],89.7%
same,inhibition at 10 µM,[3],10.2%
same,IC50,[4],10.7 µM
same,inhibition at 50 µM,[5],45.5%
Nc1ncnc2c1ncn2Cc1ccc(CCc2ccc(C[n+]3ccc(N4CCCC4)cc3)cc2)cc1,inhibition,[1],28.6%
same,inhibition,[2],46.9%
same,inhibition at 10 µM,[3],30.1%
same,inhibition at 50 µM,[5],45%
CN(C)c1cc[n+](Cc2ccc(-c3ccc(Cn4cnc5c(N)ncnc54)cc3)cc2)cc1,inhibition,[1],37.6%
same,inhibition,[2],51%
same,inhibition at 10 µM,[3],0%
same,inhibition at 50 µM,[5],10.3%
